Assay results reported in ChEMBL document CHEMBL4017520, “Discovery, Structure-Activity Relationship, and Antiparkinsonian Effect of a Potent and Brain-Penetrant Chemical Series of Positive Allosteric Modulators of Metabotropic Glutamate Receptor 4” (J Med Chem, 2017).
Active and inactive are the calls of the source. No cut-off for these calls is given here.

Tests used:
Rattus norvegicus [1] = experiment: Protection against 6-OHDA induced parkinsonian motor deficit in Sprague-Dawley rat assessed as increase in active time at 30 mg/kg, ip after 28 days post surgery; assay type: functional, organism-based
How it was run: (§1)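 Adult male Sprague−Dawley rats with bilateral 6-OHDA striatal lesions given compound 30 mg/kg ip or vehicle at T0; spontaneous locomotor activity (active time, slow activity, rearing) counted in 5-min bins versus pre-surgery vehicle; n = 10.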

[2] = target: Metabotropic glutamate receptor 4 (Rattus norvegicus) (UniProt P31423); experiment: Positive allosteric modulation of rat mGlu4 receptor expressed in HEK293 cells co-expressing Gi/Gq assessed as increase in glutamate-induced calcium flux preincubated for 10 mins followed by glutamate addition measured for 3 mins by Fluo4-AM dye based fluorescence assay relative to control; assay type: functional, cell-based
Rattus norvegicus [3] = species on record: Rattus norvegicus; experiment: Activity at kainate glutamate receptor in rat cerebral cortex at 10 uM
How it was run: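 Inhibition of orthosteric ligand binding to NMDA, AMPA and kainate receptors on rat cerebral cortex membranes, tested up to 10 μM.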

[4] = target: Glycogen synthase kinase-3 beta (Homo sapiens) (UniProt P49841); experiment: Inhibition of GSK3beta (unknown origin) at 10 uM
Rattus norvegicus [5] = experiment: Protection against 6-OHDA induced parkinsonian motor deficit in Sprague-Dawley rat assessed as increase in slow activity at 30 mg/kg, ip after 30 to 120 mins post administration; assay type: functional, organism-based; how it was run: as §1
[6] = target: T1, Metabotropic glutamate receptor 4 (Homo sapiens, UniProt Q14833); experiment: Positive allosteric modulation of recombinant human mGlu4 receptor expressed in HEK293 cells co-expressing chimeric Gi/Gq assessed as increase in EC20 glutamate-induced calcium flux preincubated for 10 mins followed by glutamate addition measured for 3 mins by Fluo4-AM dye based fluorescence assay relative to control; assay type: functional, cell-based
[7] = target: D(2) dopamine receptor (Homo sapiens) (UniProt P14416); experiment: Agonist activity at D2L receptor (unknown origin) at 10 uM
[8] = target: Metabotropic glutamate receptor 3 (Homo sapiens) (UniProt Q14832); experiment: Activity at human mGlu3 receptor expressed in HEK293 cells co-expressing Gi/Gq assessed as effect on EC20/EC80 glutamate-induced intracellular calcium level up to 10 uM preincubated for 10 mins followed by glutamate addition measured for 3 mins by Fluo4-AM dye based fluorescence assay; assay type: functional, cell-based
How it was run: (§2)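 HEK-293 cells were electroporated with the human mGluR plus a promiscuous or chimeric G protein and cultured 24 h, then serum-starved 3 h. Cells were loaded 1.5 h with 1 μM Fluo4-AM in HBSS/HEPES buffer with probenecid and 0.1% BSA. Compound was added for 10 min, then glutamate at EC20 (PAM) or EC80 (NAM), and fluorescence (ex 485/em 525) was read for 3 min.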

[9] = target: Metabotropic glutamate receptor 1 (Homo sapiens) (UniProt Q13255); experiment: Activity at human mGlu1 receptor expressed in HEK293 cells co-expressing Gi/Gq assessed as effect on EC20/EC80 glutamate-induced intracellular calcium level up to 10 uM preincubated for 10 mins followed by glutamate addition measured for 3 mins by Fluo4-AM dye based fluorescence assay; assay type: functional, cell-based; how it was run: as §2
[10] = target: Metabotropic glutamate receptor 5 (Homo sapiens) (UniProt P41594); experiment: Activity at human mGlu5 receptor expressed in HEK293 cells co-expressing Gi/Gq assessed as effect on EC20/EC80 glutamate-induced intracellular calcium level up to 10 uM preincubated for 10 mins followed by glutamate addition measured for 3 mins by Fluo4-AM dye based fluorescence assay; assay type: functional, cell-based; how it was run: as §2
Rattus norvegicus [11] = experiment: Protection against 6-OHDA induced parkinsonian motor deficit in Sprague-Dawley rat assessed as increase in slow activity at 30 mg/kg, ip after 28 days post surgery; assay type: functional, organism-based; how it was run: as §1
[12] = Activity at COMT (unknown origin) up to 10 uM; assay type: ADME; settings: human
[13] = Drug uptake in Sprague-Dawley rat brain at 10 mg/kg, po after 30 mins post dose administered as single dose by LC-MS/MS analysis; assay type: ADME, organism-based; settings: read-out: Drug uptake
How it was run: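 Rats given a single oral dose of 10 mg/kg. The first plasma sample was taken at 15 min, and sampling continued to 24 h postdose. Brain was sampled at 30 min. Values are the mean (±SEM) of 3 rats.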

[14] = target: T1, Metabotropic glutamate receptor 4; experiment: Positive allosteric modulation of recombinant human mGlu4 receptor expressed in HEK293 cells co-expressing chimeric G protein assessed as increase in EC20 glutamate-induced […]; assay type: functional, cell-based
[15] = Ratio of drug level in Sprague-Dawley rat brain to plasma at 10 mg/kg, ip after 30 mins post dose administered as single dose by LC-MS/MS analysis; assay type: ADME, organism-based; settings: read-out: BPR
How it was run: (§3)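 Single dose ip (10 or 30 mg/kg, rat) or oral (10 mg/kg, rat or mouse); plasma Cmax, Tmax, half-life, AUC0−inf derived; brain concentration and brain/plasma ratio at 30 min postdose. Mean of 3 rats or 2 mice.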

[16] = Ratio of drug level in Sprague-Dawley rat brain to plasma at 30 mg/kg, ip after 30 mins post dose administered as single dose by LC-MS/MS analysis; assay type: ADME, organism-based; settings: read-out: BPR; how it was run: as §3
[17] = Plasma concentration in Sprague-Dawley rat at 30 mg/kg, ip after 60 mins; assay type: ADME, organism-based
How it was run: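 Rats dosed 30 mg/kg ip; plasma sampled over time, brain measured at 30 and 60 min; brain/plasma ratio averaged over 30 and 60 min.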

[18] = Ratio of drug level in Sprague-Dawley rat brain to plasma at 10 mg/kg, po after 30 mins post dose administered as single dose by LC-MS/MS analysis; assay type: ADME, organism-based; settings: read-out: BPR; how it was run: as §3
[19] = AUC (0 to infinity) in Sprague-Dawley rat plasma at 30 mg/kg, ip administered as single dose by LC-MS/MS analysis; assay type: ADME, organism-based; set-up: dose 30 mg/kg, time infinity, route intraperitoneal
How it was run: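 Rats dosed ip at 10 or 30 mg/kg. Plasma Cmax, Tmax, half-life and AUC0–inf were determined. Brain concentration was measured 30 min postdose, and brain/plasma ratio was taken at 30 min. Values are the mean (±SEM) of 3 rats.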

[20] = Half life in Sprague-Dawley rat plasma at 30 mg/kg, ip administered as single dose by LC-MS/MS analysis; assay type: ADME, organism-based; how it was run: as §3
[21] = Ratio of drug uptake in Sprague-Dawley rat brain at 10 mg/kg, ip to EC50 for rat mGlu4 receptor expressed in HEK293 cells
How it was run: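 Rats received a single ip or oral dose. Brain concentration was measured 30 min postdose, mean of 3 rats, and divided by the EC50 measured in cell lines overexpressing rat mGluR4.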

Mus musculus = experiment: Anti-parkinson's activity in C57BL/6 mouse assessed as brain concentration required for reversal of haloperidol-induced catalepsy at 30 mg/kg, ip after 40 mins; assay type: functional
Brain [22] = experiment: Fraction unbound in Sprague-Dawley rat brain at 30 mg/kg, ip after 60 mins; assay type: ADME, organism-based; settings: in vivo, 1 h
Rattus norvegicus [23] = experiment: Toxicity in 6-OHDA induced parkinsonian motor deficit Sprague-Dawley rat model assessed as induction of overacting rearing behavior up to 30 mg/kg, ip in presence of L-dopa; assay type: organism-based; settings: in vivo
Brain [24] = experiment: Fraction unbound in Sprague-Dawley rat brain at 30 mg/kg, ip after 30 mins; assay type: ADME, organism-based; settings: in vivo, 0.5 h
[25] = Drug uptake in Sprague-Dawley rat brain at 30 mg/kg, ip after 60 mins; assay type: ADME, organism-based; settings: read-out: Drug uptake

T1 sequence (Q14833 whole entry): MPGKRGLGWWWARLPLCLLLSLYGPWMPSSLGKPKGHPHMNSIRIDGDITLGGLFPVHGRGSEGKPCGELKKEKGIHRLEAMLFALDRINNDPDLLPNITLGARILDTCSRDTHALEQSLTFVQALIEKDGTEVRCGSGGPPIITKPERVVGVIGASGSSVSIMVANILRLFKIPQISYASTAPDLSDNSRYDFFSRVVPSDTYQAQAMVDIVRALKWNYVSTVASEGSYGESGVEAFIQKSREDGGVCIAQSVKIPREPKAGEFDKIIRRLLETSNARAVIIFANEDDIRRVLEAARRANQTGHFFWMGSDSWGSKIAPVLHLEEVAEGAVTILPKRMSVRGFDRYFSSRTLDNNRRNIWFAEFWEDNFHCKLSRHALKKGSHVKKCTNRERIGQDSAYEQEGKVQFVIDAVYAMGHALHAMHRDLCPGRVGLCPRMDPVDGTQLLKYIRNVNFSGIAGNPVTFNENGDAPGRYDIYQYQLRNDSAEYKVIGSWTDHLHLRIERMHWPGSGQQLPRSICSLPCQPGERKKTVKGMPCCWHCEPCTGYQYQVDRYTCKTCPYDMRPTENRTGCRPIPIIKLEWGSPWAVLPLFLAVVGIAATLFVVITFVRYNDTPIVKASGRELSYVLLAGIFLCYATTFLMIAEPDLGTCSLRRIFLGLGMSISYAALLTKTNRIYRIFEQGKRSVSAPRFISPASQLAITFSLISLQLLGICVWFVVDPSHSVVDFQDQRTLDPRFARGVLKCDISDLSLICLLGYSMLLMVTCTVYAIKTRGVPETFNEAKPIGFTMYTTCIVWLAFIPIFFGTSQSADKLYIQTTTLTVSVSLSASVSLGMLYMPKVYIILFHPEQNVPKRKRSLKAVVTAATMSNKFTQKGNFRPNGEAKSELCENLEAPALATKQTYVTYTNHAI
Sequence of Metabotropic glutamate receptor 3 (Homo sapiens) (Q14832 23-879 limits assumed): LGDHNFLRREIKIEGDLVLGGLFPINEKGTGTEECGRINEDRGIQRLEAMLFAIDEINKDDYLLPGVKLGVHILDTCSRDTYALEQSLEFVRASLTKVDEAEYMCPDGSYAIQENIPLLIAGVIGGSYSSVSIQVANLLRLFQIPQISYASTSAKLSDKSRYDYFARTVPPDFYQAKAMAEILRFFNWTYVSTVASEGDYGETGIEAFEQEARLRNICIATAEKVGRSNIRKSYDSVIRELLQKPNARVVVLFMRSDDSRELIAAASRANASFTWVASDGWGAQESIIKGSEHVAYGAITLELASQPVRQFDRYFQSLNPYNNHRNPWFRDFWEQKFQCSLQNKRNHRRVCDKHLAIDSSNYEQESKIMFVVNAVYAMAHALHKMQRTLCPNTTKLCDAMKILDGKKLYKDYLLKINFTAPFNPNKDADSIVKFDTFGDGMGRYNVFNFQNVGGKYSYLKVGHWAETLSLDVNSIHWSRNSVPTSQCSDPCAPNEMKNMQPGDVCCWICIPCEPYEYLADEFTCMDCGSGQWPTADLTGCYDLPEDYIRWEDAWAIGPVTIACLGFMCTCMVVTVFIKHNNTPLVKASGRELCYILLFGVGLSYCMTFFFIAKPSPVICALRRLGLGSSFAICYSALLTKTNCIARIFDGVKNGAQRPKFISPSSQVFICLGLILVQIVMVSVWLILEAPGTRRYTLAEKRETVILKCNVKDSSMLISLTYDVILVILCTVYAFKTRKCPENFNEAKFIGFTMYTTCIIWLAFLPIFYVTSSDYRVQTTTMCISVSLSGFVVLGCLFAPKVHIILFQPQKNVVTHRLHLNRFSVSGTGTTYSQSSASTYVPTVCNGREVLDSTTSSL
Sequence of D(2) dopamine receptor (Homo sapiens) (P14416 whole entry): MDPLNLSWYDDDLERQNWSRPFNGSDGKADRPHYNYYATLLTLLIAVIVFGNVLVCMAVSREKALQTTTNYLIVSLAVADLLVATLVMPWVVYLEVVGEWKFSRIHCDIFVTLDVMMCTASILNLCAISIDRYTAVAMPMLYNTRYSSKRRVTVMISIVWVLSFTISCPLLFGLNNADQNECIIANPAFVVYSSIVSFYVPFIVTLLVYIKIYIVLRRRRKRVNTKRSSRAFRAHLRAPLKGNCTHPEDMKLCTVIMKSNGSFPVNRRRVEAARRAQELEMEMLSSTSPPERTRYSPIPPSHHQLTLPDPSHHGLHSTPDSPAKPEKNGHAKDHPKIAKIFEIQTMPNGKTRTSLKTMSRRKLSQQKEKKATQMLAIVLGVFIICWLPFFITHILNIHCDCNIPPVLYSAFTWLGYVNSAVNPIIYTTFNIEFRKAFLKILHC
Sequence of Glycogen synthase kinase-3 beta (Homo sapiens) (P49841 whole entry, looked up): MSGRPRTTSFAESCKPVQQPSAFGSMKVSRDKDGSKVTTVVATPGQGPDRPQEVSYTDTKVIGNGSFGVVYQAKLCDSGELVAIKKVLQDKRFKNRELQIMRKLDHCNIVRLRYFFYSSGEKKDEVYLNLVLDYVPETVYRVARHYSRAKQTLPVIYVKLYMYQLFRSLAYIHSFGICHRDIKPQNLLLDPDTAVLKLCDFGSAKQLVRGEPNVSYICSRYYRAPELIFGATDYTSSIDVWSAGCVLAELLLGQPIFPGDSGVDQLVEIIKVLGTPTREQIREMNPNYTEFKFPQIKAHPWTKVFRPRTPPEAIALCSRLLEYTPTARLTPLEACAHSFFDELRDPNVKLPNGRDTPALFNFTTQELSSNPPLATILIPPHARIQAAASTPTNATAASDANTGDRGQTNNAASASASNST
Sequence of Metabotropic glutamate receptor 4 (Rattus norvegicus) (P31423 whole entry): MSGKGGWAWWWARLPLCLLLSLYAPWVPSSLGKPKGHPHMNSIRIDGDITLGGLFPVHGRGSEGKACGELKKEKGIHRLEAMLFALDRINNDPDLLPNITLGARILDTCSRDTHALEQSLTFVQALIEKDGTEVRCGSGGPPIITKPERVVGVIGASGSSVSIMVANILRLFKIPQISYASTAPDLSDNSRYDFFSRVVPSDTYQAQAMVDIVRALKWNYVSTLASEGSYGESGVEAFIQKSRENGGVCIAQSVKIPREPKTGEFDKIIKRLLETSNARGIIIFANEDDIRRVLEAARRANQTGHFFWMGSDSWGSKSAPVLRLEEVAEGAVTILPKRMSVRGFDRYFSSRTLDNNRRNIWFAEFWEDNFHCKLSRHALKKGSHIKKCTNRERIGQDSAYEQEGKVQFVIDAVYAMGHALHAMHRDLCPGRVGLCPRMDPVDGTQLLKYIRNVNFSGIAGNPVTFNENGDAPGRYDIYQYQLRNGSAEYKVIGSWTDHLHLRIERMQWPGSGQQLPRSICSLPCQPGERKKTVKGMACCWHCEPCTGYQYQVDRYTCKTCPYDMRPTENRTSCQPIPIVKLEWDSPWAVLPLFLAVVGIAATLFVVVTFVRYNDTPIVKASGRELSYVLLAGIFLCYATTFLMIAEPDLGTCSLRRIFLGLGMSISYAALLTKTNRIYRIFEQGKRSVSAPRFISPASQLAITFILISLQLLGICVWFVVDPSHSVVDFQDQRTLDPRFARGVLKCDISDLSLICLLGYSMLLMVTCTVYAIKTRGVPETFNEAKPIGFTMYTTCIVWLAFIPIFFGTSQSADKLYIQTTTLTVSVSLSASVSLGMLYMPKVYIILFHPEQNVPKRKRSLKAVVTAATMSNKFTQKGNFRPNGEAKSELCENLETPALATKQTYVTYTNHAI
Sequence of Metabotropic glutamate receptor 1 (Homo sapiens) (Q13255 19-1194 limits assumed): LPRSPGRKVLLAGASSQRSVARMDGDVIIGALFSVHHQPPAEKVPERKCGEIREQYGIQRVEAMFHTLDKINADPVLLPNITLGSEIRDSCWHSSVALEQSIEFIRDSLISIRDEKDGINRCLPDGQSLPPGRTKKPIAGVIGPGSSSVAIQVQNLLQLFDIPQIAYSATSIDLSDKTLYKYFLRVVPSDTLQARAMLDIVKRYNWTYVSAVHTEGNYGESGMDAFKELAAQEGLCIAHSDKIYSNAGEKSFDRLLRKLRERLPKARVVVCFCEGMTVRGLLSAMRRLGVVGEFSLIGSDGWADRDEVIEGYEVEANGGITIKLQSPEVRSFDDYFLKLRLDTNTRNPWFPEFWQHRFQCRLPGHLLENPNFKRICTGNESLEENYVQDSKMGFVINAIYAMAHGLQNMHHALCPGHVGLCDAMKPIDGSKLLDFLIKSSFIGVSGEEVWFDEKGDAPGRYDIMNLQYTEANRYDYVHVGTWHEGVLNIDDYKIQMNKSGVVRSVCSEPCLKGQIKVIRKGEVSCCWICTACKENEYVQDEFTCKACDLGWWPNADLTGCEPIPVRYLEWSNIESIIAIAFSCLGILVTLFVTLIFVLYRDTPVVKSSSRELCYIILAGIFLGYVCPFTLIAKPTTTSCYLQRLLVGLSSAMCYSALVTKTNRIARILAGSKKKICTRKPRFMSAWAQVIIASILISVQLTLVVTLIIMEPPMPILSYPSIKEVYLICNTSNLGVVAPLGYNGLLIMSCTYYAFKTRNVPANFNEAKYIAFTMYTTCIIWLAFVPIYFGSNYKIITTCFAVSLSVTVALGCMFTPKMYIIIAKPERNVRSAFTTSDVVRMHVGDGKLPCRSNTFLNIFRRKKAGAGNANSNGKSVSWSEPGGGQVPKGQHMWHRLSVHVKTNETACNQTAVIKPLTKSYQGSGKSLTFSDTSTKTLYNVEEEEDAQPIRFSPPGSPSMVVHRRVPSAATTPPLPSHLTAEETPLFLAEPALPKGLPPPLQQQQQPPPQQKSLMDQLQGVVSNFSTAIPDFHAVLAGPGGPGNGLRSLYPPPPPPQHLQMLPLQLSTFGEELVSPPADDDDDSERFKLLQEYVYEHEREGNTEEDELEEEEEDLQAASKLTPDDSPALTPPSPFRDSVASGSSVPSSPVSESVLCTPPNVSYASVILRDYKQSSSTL

For `O/N=c1\cc(-c2cc3cccn3cn2)oc2ccc(OCCN3CCOCC3)cc12` [listing 1 of 2 here], the Activity (Rattus norvegicus [1]) was “Active”, the Emax [2] was 75% and the Activity (Rattus norvegicus [3]) was “inactive”. The inhibition [4] was “inactive”, the Activity (Rattus norvegicus [5]) was “Active” and the Emax [6] was 77%. The Activity [7] was “inactive”, the Activity [8] was “inactive” and the Activity [9] was “inactive”. For the same molecule, the Activity [10] was “inactive” and the Activity (Rattus norvegicus [11]) was “Active”.
With `O/N=c1\cc(-c2cc3cccn3cn2)oc2ccc(OCCN3CCOCC3)cc12` [listing 2 of 2 here] the Activity [12] was “Not Active”, the concentration at 0.5 h [13] was 454 ng/g and the EC50 [14] was 70 nM. It also gave a Kp at 0.5 h [15] of 3.1, a Kp at 0.5 h [16] of 3.1 and a concentration at 1 h [17] of 3560 ng/mL. The Kp at 0.5 h [18] was 2.3, the AUC(0-inf) [19] was 11300 ng·h/mL and the half-life [20] was 270 min. The Ratio [21] was 3.6, the fEC50 (Mus musculus) was 5 nM and the “Drug uptake(free)” value (Brain [22]) was 91 ng/g. The Activity (Rattus norvegicus [23]) was “Non-Toxic”, the “Drug uptake(free)” value (Brain [24]) was 173 ng/g and the concentration at 1 h [25] was 12000 ng/g.
